Results as given in ChEMBL document CHEMBL2034828, “Synthesis of β(1,3) oligoglucans exhibiting a Dectin-1 binding affinity and their biological evaluation” (Bioorg Med Chem, 2012).
Active and inactive are the calls of the source. No cut-off for these calls is given here.

How the values were obtained:
[1] = target: T1, C-type lectin domain family 7 member A (Mus musculus) (UniProt Q6QLQ4); experiment: Inhibition of mouse N-terminal hexahistidine-tagged C-type lectin domain of Dectin-1 expressed in Escherichia coli BL21 (DE3) binding to solid-supported schizophyllan pretreated for 30 mins prior SPG addition measured after 1 hr by competitive ELISA relative to SPG
T1 sequence (whole entry): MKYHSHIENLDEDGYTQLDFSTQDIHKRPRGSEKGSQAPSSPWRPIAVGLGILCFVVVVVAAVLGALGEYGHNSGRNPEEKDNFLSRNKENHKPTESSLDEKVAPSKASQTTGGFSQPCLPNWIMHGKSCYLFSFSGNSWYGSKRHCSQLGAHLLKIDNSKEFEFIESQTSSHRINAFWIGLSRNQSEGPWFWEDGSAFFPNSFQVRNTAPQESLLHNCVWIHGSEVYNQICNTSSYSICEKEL

[2] = target: T2, C-type lectin domain family 7 member A (Homo sapiens) (UniProt Q9BXN2); experiment: Agonist activity at Dectin-1 expressed in human 293T cells assessed as LPS-mediated NF-kappaB activation after 6 hrs by dual luciferase reporter gene assay; type: functional, cell-based
T2 sequence (whole entry): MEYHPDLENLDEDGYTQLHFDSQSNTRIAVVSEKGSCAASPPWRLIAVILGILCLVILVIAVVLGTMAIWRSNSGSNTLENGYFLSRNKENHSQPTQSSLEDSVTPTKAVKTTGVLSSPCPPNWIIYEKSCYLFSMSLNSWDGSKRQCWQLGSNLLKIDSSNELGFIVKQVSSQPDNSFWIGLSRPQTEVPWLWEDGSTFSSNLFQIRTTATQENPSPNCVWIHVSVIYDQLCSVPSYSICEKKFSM
Procedure, shortened: (§1)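 293T cells were plated at 1 × 10⁴ cells/well in DMEM with 10% FBS for 20 h at 37 °C, 5% CO₂. They were then lipofected for 18 h. Dectin-1 wells received Dectin-1A, CARD9 and Bcl10 plasmids; TLR4 wells received TLR4 and MD-2 plasmids. Both received NF-κB-RE firefly and TK-Renilla reporters. Cells were stimulated 6 h with oligosaccharides, SPG, or oligosaccharides plus LPS. Read-out was the firefly/Renilla dual-luciferase ratio.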

[3] = target: Toll-like receptor 4 (Homo sapiens) (UniProt O00206); experiment: Agonist activity at TLR4 expressed in human 293T cells assessed as LPS-mediated NF-kappaB activation after 6 hrs by dual luciferase reporter gene assay; type: functional, cell-based; procedure, shortened: as §1
[4] = target: T1, C-type lectin domain family 7 member A (Mus musculus); experiment: Binding affinity to mouse N-terminal hexahistidine-tagged C-type lectin domain of Dectin-1 expressed in Escherichia coli BL21 (DE3) by measuring saturation transfer difference amplification factor
Procedure, shortened: (§2)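 Protein was mouse Dectin-1 CTLD (Gly113–Leu244) with an N-terminal His6 tag and thrombin site, expressed in E. coli BL21(DE3)codonplus in LB. Expression was induced 6 h at 37 °C. Inclusion bodies were solubilized in 8 M urea, 50 mM Tris-HCl pH 8.0, 50 mM NaCl. Protein was refolded 16 h at 4 °C by dilution into 200 mM Tris-HCl pH 8.0, 0.4 M L-arginine, 5.0 mM GSH, 0.5 mM GSSG, then purified. Ligand was titrated at 0–25 molar equivalents with ¹H NMR monitoring.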

[5] = target: T1, C-type lectin domain family 7 member A (Mus musculus); experiment: Binding affinity to mouse N-terminal hexahistidine-tagged C-type lectin domain of Dectin-1 expressed in Escherichia coli BL21 (DE3) by STD-NMR analysis; procedure, shortened: as §2

Chain of Toll-like receptor 4 (Homo sapiens) (O00206 whole entry, the tested form may be a part): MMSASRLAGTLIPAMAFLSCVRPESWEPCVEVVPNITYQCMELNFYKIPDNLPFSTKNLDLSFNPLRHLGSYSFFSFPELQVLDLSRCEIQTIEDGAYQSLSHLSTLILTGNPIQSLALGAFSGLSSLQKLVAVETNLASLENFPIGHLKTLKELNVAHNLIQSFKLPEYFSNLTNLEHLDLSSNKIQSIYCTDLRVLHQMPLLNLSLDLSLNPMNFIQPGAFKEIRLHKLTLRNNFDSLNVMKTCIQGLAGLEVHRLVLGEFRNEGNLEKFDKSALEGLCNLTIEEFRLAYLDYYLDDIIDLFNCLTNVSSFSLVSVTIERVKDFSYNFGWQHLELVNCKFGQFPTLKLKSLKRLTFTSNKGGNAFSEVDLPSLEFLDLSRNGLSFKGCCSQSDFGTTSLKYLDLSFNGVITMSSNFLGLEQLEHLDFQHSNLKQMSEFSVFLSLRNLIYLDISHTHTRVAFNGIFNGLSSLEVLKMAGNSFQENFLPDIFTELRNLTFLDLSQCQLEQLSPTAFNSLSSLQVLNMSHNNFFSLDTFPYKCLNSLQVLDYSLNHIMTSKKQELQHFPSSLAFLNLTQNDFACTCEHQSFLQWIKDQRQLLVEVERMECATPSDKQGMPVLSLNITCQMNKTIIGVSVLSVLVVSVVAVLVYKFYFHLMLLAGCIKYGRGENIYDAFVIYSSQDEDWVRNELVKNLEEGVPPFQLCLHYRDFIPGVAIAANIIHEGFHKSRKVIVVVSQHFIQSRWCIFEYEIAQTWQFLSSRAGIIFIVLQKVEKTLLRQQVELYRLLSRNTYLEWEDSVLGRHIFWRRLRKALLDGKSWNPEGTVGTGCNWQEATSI

Compound | fold change (FC) [1] | Activity [2] | Activity [3] | Activity [4] | Activity [5] | Activity [1]
NCCCCCCO[C@@H]1O[C@H](CO)[C@@H](O)[C@H](O[C@@H]2O[C@H](CO)[C@@H](O)[C@H](O[C@@H]3O[C@H](CO)[C@@H](O)[C@H](O[C@@H]4O[C@H](CO)[C@@H](O)[C@H](O[C@@H]5O[C@H](CO)[C@@H](O)[C@H](O[C@@H]6O[C@H](CO)[C@@H](O)[C@H](O[C@@H]7O[C@H](CO)[C@@H](O)[C@H](O[C@@H]8O[C@H](CO)[C@@H](O)[C@H](O[C@@H]9O[C@H](CO)[C@@H](O)[C@H](O[C@@H]%10O[C@H](CO)[C@@H](O)[C@H](O[C@@H]%11O[C@H](CO)[C@@H](O)[C@H](O[C@@H]%12O[C@H](CO)[C@@H](O)[C@H](O[C@@H]%13O[C@H](CO)[C@@H](O)[C@H](O[C@@H]%14O[C@H](CO[C@@H]%15O[C@H](CO)[C@@H](O)[C@H](O)[C@H]%15O)[C@@H](O)[C@H](O[C@@H]%15O[C@H](CO)[C@@H](O)[C@H](O[C@@H]%16O[C@H](CO)[C@@H](O)[C@H](O)[C@H]%16O)[C@H]%15O)[C@H]%14O)[C@H]%13O)[C@H]%12O)[C@H]%11O)[C@H]%10O)[C@H]9O)[C@H]8O)[C@H]7O)[C@H]6O)[C@H]5O)[C@H]4O)[C@H]3O)[C@H]2O)[C@H]1O | 10 | Active | – | – | – | –
NCCCCCCO[C@@H]1O[C@H](CO)[C@@H](O)[C@H](O[C@@H]2O[C@H](CO)[C@@H](O)[C@H](O[C@@H]3O[C@H](CO)[C@@H](O)[C@H](O[C@@H]4O[C@H](CO)[C@@H](O)[C@H](O[C@@H]5O[C@H](CO)[C@@H](O)[C@H](O[C@@H]6O[C@H](CO)[C@@H](O)[C@H](O[C@@H]7O[C@H](CO)[C@@H](O)[C@H](O[C@@H]8O[C@H](CO)[C@@H](O)[C@H](O[C@@H]9O[C@H](CO)[C@@H](O)[C@H](O[C@@H]%10O[C@H](CO)[C@@H](O)[C@H](O[C@@H]%11O[C@H](CO)[C@@H](O)[C@H](O[C@@H]%12O[C@H](CO)[C@@H](O)[C@H](O[C@@H]%13O[C@H](CO)[C@@H](O)[C@H](O[C@@H]%14O[C@H](CO)[C@@H](O)[C@H](O[C@@H]%15O[C@H](CO)[C@@H](O)[C@H](O[C@@H]%16O[C@H](CO)[C@@H](O)[C@H](O)[C@H]%16O)[C@H]%15O)[C@H]%14O)[C@H]%13O)[C@H]%12O)[C@H]%11O)[C@H]%10O)[C@H]9O)[C@H]8O)[C@H]7O)[C@H]6O)[C@H]5O)[C@H]4O)[C@H]3O)[C@H]2O)[C@H]1O | 10 | Active | inactive | Active | Active | –
NCCCCCCO[C@@H]1O[C@H](CO)[C@@H](O)[C@H](O[C@@H]2O[C@H](CO)[C@@H](O)[C@H](O[C@@H]3O[C@H](CO)[C@@H](O)[C@H](O[C@@H]4O[C@H](CO)[C@@H](O)[C@H](O[C@@H]5O[C@H](CO)[C@@H](O)[C@H](O[C@@H]6O[C@H](CO)[C@@H](O)[C@H](O[C@@H]7O[C@H](CO)[C@@H](O)[C@H](O[C@@H]8O[C@H](CO)[C@@H](O)[C@H](O[C@@H]9O[C@H](CO)[C@@H](O)[C@H](O[C@@H]%10O[C@H](CO)[C@@H](O)[C@H](O[C@@H]%11O[C@H](CO)[C@@H](O)[C@H](O[C@@H]%12O[C@H](CO)[C@@H](O)[C@H](O)[C@H]%12O)[C@H]%11O)[C@H]%10O)[C@H]9O)[C@H]8O)[C@H]7O)[C@H]6O)[C@H]5O)[C@H]4O)[C@H]3O)[C@H]2O)[C@H]1O | – | inactive | inactive | – | – | inactive
NCCCCCCO[C@@H]1O[C@H](CO)[C@@H](O)[C@H](O[C@@H]2O[C@H](CO)[C@@H](O)[C@H](O[C@@H]3O[C@H](CO)[C@@H](O)[C@H](O[C@@H]4O[C@H](CO)[C@@H](O)[C@H](O[C@@H]5O[C@H](CO)[C@@H](O)[C@H](O[C@@H]6O[C@H](CO)[C@@H](O)[C@H](O[C@@H]7O[C@H](CO)[C@@H](O)[C@H](O[C@@H]8O[C@H](CO)[C@@H](O)[C@H](O)[C@H]8O)[C@H]7O)[C@H]6O)[C@H]5O)[C@H]4O)[C@H]3O)[C@H]2O)[C@H]1O | – | inactive | inactive | – | – | inactive
NCCCCCCO[C@@H]1O[C@H](CO)[C@@H](O)[C@H](O[C@@H]2O[C@H](CO)[C@@H](O)[C@H](O[C@@H]3O[C@H](CO)[C@@H](O)[C@H](O[C@@H]4O[C@H](CO)[C@@H](O)[C@H](O[C@@H]5O[C@H](CO)[C@@H](O)[C@H](O[C@@H]6O[C@H](CO)[C@@H](O)[C@H](O[C@@H]7O[C@H](CO)[C@@H](O)[C@H](O[C@@H]8O[C@H](CO)[C@@H](O)[C@H](O[C@@H]9O[C@H](CO)[C@@H](O)[C@H](O[C@@H]%10O[C@H](CO[C@@H]%11O[C@H](CO)[C@@H](O)[C@H](O)[C@H]%11O)[C@@H](O)[C@H](O[C@@H]%11O[C@H](CO)[C@@H](O)[C@H](O[C@@H]%12O[C@H](CO)[C@@H](O)[C@H](O)[C@H]%12O)[C@H]%11O)[C@H]%10O)[C@H]9O)[C@H]8O)[C@H]7O)[C@H]6O)[C@H]5O)[C@H]4O)[C@H]3O)[C@H]2O)[C@H]1O | – | inactive | – | – | – | inactive
NCCCCCCO[C@@H]1O[C@H](CO)[C@@H](O)[C@H](O[C@@H]2O[C@H](CO)[C@@H](O)[C@H](O[C@@H]3O[C@H](CO)[C@@H](O)[C@H](O[C@@H]4O[C@H](CO)[C@@H](O)[C@H](O[C@@H]5O[C@H](CO)[C@@H](O)[C@H](O[C@@H]6O[C@H](CO[C@@H]7O[C@H](CO)[C@@H](O)[C@H](O)[C@H]7O)[C@@H](O)[C@H](O[C@@H]7O[C@H](CO)[C@@H](O)[C@H](O[C@@H]8O[C@H](CO)[C@@H](O)[C@H](O)[C@H]8O)[C@H]7O)[C@H]6O)[C@H]5O)[C@H]4O)[C@H]3O)[C@H]2O)[C@H]1O | – | inactive | – | – | – | inactive
